Experiment [1] is described as follows: Her2 expression decrease, cell viability multiplex – SKBR3 breast tumor cells, AlphaScreen, ATP viability, primary screen (AID 461;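 active means Her2 level under about 52% in both replicate screens, with viability over 70% of control, limit read from the data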;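 on Her2 level: lower value means less Her2 protein in the cells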;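 on viability: percent of carrier control wells set as 100% viability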). Particulars: SKBR3 Her2 protein level, 18-24 h, measured here: SKBR3 viability, ATP luminescence, at 10 µM. Background: Bead proximity is the source of the signal in Alpha formats.
In experiment [2] the target is Receptor tyrosine-protein kinase erbB-2 (Homo sapiens) (UniProt P04626). Described as above. Conditions: 18-24 h, at 10 µM, stronger effect = lower value.
Chain of Receptor tyrosine-protein kinase erbB-2 (Homo sapiens) (P04626 whole entry, looked up): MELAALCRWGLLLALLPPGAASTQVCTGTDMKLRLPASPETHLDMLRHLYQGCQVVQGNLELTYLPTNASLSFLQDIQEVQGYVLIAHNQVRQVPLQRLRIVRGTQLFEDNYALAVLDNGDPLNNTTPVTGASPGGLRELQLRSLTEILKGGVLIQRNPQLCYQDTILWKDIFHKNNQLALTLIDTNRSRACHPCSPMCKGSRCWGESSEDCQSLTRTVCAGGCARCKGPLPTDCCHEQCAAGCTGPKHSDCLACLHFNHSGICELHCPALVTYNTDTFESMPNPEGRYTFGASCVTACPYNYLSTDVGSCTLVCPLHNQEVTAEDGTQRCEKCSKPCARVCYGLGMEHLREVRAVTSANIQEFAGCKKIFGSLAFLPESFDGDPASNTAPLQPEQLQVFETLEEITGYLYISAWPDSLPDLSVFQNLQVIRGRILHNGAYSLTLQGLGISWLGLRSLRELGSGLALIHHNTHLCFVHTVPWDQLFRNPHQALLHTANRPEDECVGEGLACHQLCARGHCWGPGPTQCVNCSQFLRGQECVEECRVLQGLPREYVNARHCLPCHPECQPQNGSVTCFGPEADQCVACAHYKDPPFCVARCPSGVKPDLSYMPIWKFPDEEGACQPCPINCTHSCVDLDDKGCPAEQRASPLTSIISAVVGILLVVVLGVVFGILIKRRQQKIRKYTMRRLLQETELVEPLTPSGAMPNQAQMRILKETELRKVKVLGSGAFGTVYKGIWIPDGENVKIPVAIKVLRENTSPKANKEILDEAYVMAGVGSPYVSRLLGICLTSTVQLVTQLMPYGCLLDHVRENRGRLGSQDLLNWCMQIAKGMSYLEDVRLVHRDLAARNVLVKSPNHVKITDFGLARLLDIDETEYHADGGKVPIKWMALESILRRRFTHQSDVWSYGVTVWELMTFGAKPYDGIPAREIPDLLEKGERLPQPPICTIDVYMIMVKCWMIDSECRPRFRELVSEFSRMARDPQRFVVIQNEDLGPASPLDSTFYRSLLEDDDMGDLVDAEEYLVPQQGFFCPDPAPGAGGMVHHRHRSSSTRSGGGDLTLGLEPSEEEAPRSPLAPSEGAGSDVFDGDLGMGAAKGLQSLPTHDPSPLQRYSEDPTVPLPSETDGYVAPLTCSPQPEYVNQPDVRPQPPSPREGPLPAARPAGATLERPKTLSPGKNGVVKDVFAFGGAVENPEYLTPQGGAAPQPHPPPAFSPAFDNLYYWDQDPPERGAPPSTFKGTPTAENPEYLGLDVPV
Experiment [3] can be described thus: reduced viability of SK-BR-3 breast cancer cells – cell-based, 24 h, human, pilot screen (AID 572;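 active means viability at or below 10% of carrier control in both of two separate runs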;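 further: compound exposure lasted between 18 and 24 h rather than exactly 24 h; 100% = carrier-treated control wells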). Particulars: SK-BR-3 viability, CellTiter-Glo luminescence, at 10 µM, stronger effect = lower value.
Experiment [4] in a line: HUVEC growth inhibition – cell-based, human, primary screen (AID 575;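 active means viability at or below 30% in both replicate assays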;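 further: 100% = median of untreated cell wells with 0.1% DMSO on each plate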). Conditions: HUVEC proliferation, CellTiter-Glo luminescence, 72 h; at 10 µM; stronger effect = lower value. The procedure, abridged:
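Test system: primary human umbilical vein endothelial cells. Quantity: 1250 cells/well. Compound: single 10 µM dose, 0.1% DMSO, from 5x medium stock. Timing: 72 h treatment at 37 °C. Detection: ATP-based CellTiter-Glo luminescent read. Benchmarks: vehicle and MePR control wells. Format: 384-well plates coated with collagen.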
Background: ATP-based viability assays read luminescence as a measure of living cells.

A short description of experiment [5]: H69AR cell proliferation blockers – human, duplicate replicates, primary screen (AID 580;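 active means viability at or under a set limit in both replicates, limit being median viability minus 3 SD, cut at about 48% in these data, passing the limit was not always enough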;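 further: 100% = mean luminescence of untreated wells and 0% = no signal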). Particulars: H69AR lung tumor cells viability, ATP luminescence, 72 h; at 10 µM; stronger effect = lower value.
Experiment [6] can be described thus: MRP1 drug-resistance reversers in H69AR cells – cell-based, doxorubicin co-treatment, pilot screen (AID 601;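 active means viability loss from added drug above about 55%, and viability with drug at most 40%, in both replicates, limit read from the data, passing the limit was not always enough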). Conditions: CellTiter-Glo, 72 h, at 10 µM; for differential viability (reversal): stronger effect = higher value.
Experiment [7] is described as follows: yeast transport mutant growth inhibition pilot in 384-well plates, post-Golgi transport modulator project (AID 636; in the data active means inhibition above about 31%). Conditions: absorbance 615 nm, about 18 h, stronger effect = higher value.
A short description of experiment [8]: growth suppression of yeast trafficking mutant, preliminary HTS, modulators of trafficking downstream of Golgi apparatus project, 1536-format plate, OD 615 nm (AID 637). Particulars: yeast transport mutant growth, absorbance 615 nm, 18 h; stronger effect = higher value.
Where [9] appears, read: H69AR cells + 2 uM doxorubicin, measured here: viability with 2 uM doxorubicin, stronger effect = lower value.
Where [10] appears, read: H69AR cells, compound alone cytotoxicity.

The source made the active and inactive calls. Unless noted, no stated cut-off is given here; in the data, active means inhibition above about 30%; inactive means the rest.

As usually defined, the viability is a read-out of living cells in per cent, often relative to untreated cells. Broadly, the inhibition is the relative decrease from the control value, in per cent. Regarding `COc1ccc(-c2ccc(Nc3ccc(S(=O)(=O)N4CCCC4)cc3)nn2)cc1OC`, the viability is 77.5% in experiment [1]; 77.5% (inactive) in experiment [3]; 61.6% (inactive) in experiment [4]; 53.6% (inactive) in experiment [5]; 56.5% in experiment [6] (setting [9]); 53.6% in experiment [6] (setting [10]). Moreover, the Her2 level in experiment [2] was 70.5% (inactive). Moreover, the differential viability (reversal) in experiment [6] (H69AR cells + 2 uM doxorubicin) is -2.87% (inactive). In addition, the results for the inhibition in experiment [7] and in experiment [8] were -6.8% (inactive) and -1.97% (inactive), respectively.

Take `O=C(NCC1CCCO1)C1c2ccccc2C(=O)N1C1CCCCCC1` (stereo not given): the viability is 105% in experiment [1]; 105% (inactive) in experiment [3]; 88.9% (inactive) in experiment [4]; 104% (inactive) in experiment [5]; 97.6% in experiment [6] (setting [9]); 104% in experiment [6] (setting [10]). For the same molecule, the Her2 level in experiment [2] was 89% (inactive). The differential viability (reversal) in experiment [6] (H69AR cells + 2 uM doxorubicin) was 6.58% (inactive). Also, the inhibition was -2.6% (inactive) in experiment [7] and 1.43% (inactive) in experiment [8].

With `CCOC(=O)N1CCN(c2c(N3CCN(c4ccccn4)CC3)c(=O)c2=O)CC1`, the viability is 104% in experiment [1]; 104% (inactive) in experiment [3]; 95.4% (inactive) in experiment [4]; 92.5% (inactive) in experiment [5]; 82.6% in experiment [6] (setting [9]); 92.5% in experiment [6] (setting [10]). Moreover, the Her2 level in experiment [2] is 103% (inactive). Besides, the differential viability (reversal) in experiment [6] (H69AR cells + 2 uM doxorubicin) is 9.85% (inactive). Further, the inhibition is -2.67% (inactive) in experiment [7] and -2.79% (inactive) in experiment [8].

For `OCCNCC(O)Cn1ccc2ccccc21` (stereo not given), the viability in experiment [1] was 118%; in experiment [3], 118% (inactive); in experiment [4] it was 107% (inactive); in experiment [5], 88.6% (inactive); in experiment [6] (setting [9]), 88.6%; in experiment [6] (setting [10]), 88.6%. Besides, the Her2 level in experiment [2] is 94.5% (inactive). In addition, the differential viability (reversal) in experiment [6] (H69AR cells + 2 uM doxorubicin) is 0.01% (inactive). Besides, the inhibition in experiment [7] was -3.77% (inactive); in experiment [8], -0.16% (inactive).

As for `Cc1ccccc1N(CC(=O)NCC1CCCO1)C(=O)C1(C)CC(=O)N=C2C=CC=CN21` (stereo not given), the viability is 96% in experiment [1]; 96% (inactive) in experiment [3]; 104% (inactive) in experiment [4]; 98.7% (inactive) in experiment [5]; 100% in experiment [6] (setting [9]); 98.7% in experiment [6] (setting [10]). Besides, the Her2 level in experiment [2] is 96.5% (inactive). Besides, the differential viability (reversal) in experiment [6] (H69AR cells + 2 uM doxorubicin) was -1.7% (inactive). Besides, the values for the inhibition in experiment [7] and in experiment [8] were -1.05% (inactive) and -10.5% (inactive), respectively.

Take `Cc1nc(NC2=NCN(CC3CCCO3)CN2)nc2ccccc12` (stereo not given): the viability in experiment [1] is 98.5%; in experiment [3], 98.5% (inactive); in experiment [4], 86.2% (inactive); in experiment [5] it was 85.1% (inactive); in experiment [6] (setting [9]), 98.9%; in experiment [6] (setting [10]), 85.1%. Further, in experiment [2], the Her2 level was 83% (inactive). Further, the differential viability (reversal) in experiment [6] (H69AR cells + 2 uM doxorubicin) was -13.8% (inactive). The figures for the inhibition in experiment [7] and in experiment [8] were -5.07% (inactive) and -3.81% (inactive), respectively.

As to `CCN(CCCNC(=O)CC1Oc2ccc(C)cc2NC1=O)Cc1ccccc1` (stereo not given), the viability in experiment [1] was 116%; in experiment [3], 116% (inactive); in experiment [4], 97.8% (inactive); in experiment [5], 85% (inactive); in experiment [6] (setting [9]), 80.8%; in experiment [6] (setting [10]) it was 85%. Moreover, the Her2 level in experiment [2] is 94.5% (inactive). The differential viability (reversal) in experiment [6] (H69AR cells + 2 uM doxorubicin) was 4.2% (inactive). Also, the inhibition in experiment [7] is -2.27% (inactive); in experiment [8], -2.13% (inactive).

In the case of `Cc1ccc2[nH]c(=O)c(CN(CCCN3CCOCC3)C(=O)Nc3cccc(Cl)c3)cc2c1`, the viability in experiment [1] is 75.5%; in experiment [3], 75.5% (inactive); in experiment [4], 47% (inactive); in experiment [5] it was 55.4% (inactive); in experiment [6] (setting [9]), 49.9%; in experiment [6] (setting [10]) it was 55.4%. Also, in experiment [2], the Her2 level is 75% (inactive). Moreover, the differential viability (reversal) in experiment [6] (H69AR cells + 2 uM doxorubicin) is 5.47% (inactive). The inhibition in experiment [7] is -3.33% (inactive); in experiment [8], 2.13% (inactive).

Consider `O=S(=O)(Nc1cccnc1)c1cc(Cl)ccc1Cl`, for which the viability in experiment [1] was 77.5%; in experiment [3] it was 77.5% (inactive); in experiment [4], 92.2% (inactive); in experiment [5], 82.8% (inactive); in experiment [6] (setting [9]), 87.7%; in experiment [6] (setting [10]), 82.8%. Besides, the Her2 level in experiment [2] was 96% (inactive). For the same molecule, the differential viability (reversal) in experiment [6] (H69AR cells + 2 uM doxorubicin) was -4.94% (inactive). The inhibition in experiment [7] is -1.03% (inactive); in experiment [8], -3% (inactive).

`CC1(CC(=O)O)C(=O)N=C2C=CC=CN21` (stereo not given): the viability in experiment [1] is 93%; in experiment [3], 93% (inactive); in experiment [4], 97.9% (inactive); in experiment [5], 89.4% (inactive); in experiment [6] (setting [9]), 84.2%; in experiment [6] (setting [10]) it was 89.4%. Moreover, the Her2 level in experiment [2] was 87.5% (inactive). For the same molecule, the differential viability (reversal) in experiment [6] (H69AR cells + 2 uM doxorubicin) is 5.18% (inactive). Also, the inhibition was -4.93% (inactive) in experiment [7] and 0.16% (inactive) in experiment [8].

Consider `COc1ccc(Cc2nn3c(-c4cc(OC)c(OC)c(OC)c4)nnc3s2)cc1`, for which the viability was 95% in experiment [1]; 95% (inactive) in experiment [3]; 102% (inactive) in experiment [4]; 81.6% (inactive) in experiment [5]; 69.9% in experiment [6] (setting [9]); 81.6% in experiment [6] (setting [10]). Besides, in experiment [2], the Her2 level was 76.5% (inactive). In addition, the differential viability (reversal) in experiment [6] (H69AR cells + 2 uM doxorubicin) is 11.7% (inactive). The inhibition is -6.08% (inactive) in experiment [7] and 5.17% (inactive) in experiment [8].

In the case of `O=C(Cn1cnc2ccccc2c1=O)NCCC(=O)N1CCN(c2ccccc2)CC1`, the viability in experiment [1] was 90.5%; in experiment [3], 90.5% (inactive); in experiment [4], 99.6% (inactive); in experiment [5], 92% (inactive); in experiment [6] (setting [9]), 83.5%; in experiment [6] (setting [10]), 92%. Moreover, in experiment [2], the Her2 level is 83.5% (inactive). Further, the differential viability (reversal) in experiment [6] (H69AR cells + 2 uM doxorubicin) is 8.53% (inactive). Further, the inhibition was -3.25% (inactive) in experiment [7] and -0.98% (inactive) in experiment [8].

For `Cc1oc2cc(O)ccc2c(=O)c1-c1cnn(-c2ccccc2)c1`, the viability in experiment [1] was 93.5%; in experiment [3] it was 93.5% (inactive); in experiment [4], 85% (inactive); in experiment [5], 96.5% (inactive); in experiment [6] (setting [9]), 98%; in experiment [6] (setting [10]), 96.5%. In addition, in experiment [2], the Her2 level was 90% (inactive). Besides, the differential viability (reversal) in experiment [6] (H69AR cells + 2 uM doxorubicin) is -1.5% (inactive). For the same molecule, the inhibition in experiment [7] is -5.13% (inactive); in experiment [8], 13.3% (inactive).

For `CC(C)(C)c1cc(CCC(=O)N2CCNCC2)c(C(C)(C)C)cc1O`, the viability is 106% in experiment [1]; 106% (inactive) in experiment [3]; 82.9% (inactive) in experiment [4]; 98.3% (inactive) in experiment [5]; 90.3% in experiment [6] (setting [9]); 98.3% in experiment [6] (setting [10]). In addition, the Her2 level in experiment [2] was 85.5% (inactive). Also, the differential viability (reversal) in experiment [6] (H69AR cells + 2 uM doxorubicin) is 8% (inactive). Also, the values for the inhibition in experiment [7] and in experiment [8] were -0.26% (inactive) and -2.46% (inactive), respectively.

As to `COC(=O)C(C)Oc1ccc2c3c(c(=O)oc2c1)CCCCC3` (stereo not given), the viability was 90% in experiment [1]; 90% (inactive) in experiment [3]; 93.7% (inactive) in experiment [4]; 103% (inactive) in experiment [5]; 92.8% in experiment [6] (setting [9]); 103% in experiment [6] (setting [10]). The Her2 level in experiment [2] is 94.5% (inactive). Moreover, the differential viability (reversal) in experiment [6] (H69AR cells + 2 uM doxorubicin) is 10.5% (inactive). The figures for the inhibition in experiment [7] and in experiment [8] were 1.05% (inactive) and 5.74% (inactive), respectively.
